Source: PubChem BioAssay (Johns Hopkins Ion Channel Center)
Sampled rows, rich in hits. Any-hit rate of the full collection: about 3.7%.
hERG rescue – compounds protecting human hERG from proarrhythmic drug block; Q12809; CHO-hERG, FluxOR thallium flux, dofetilide IC70 present; activation (rescue from dofetilide block), less the hit threshold, % at 10 µM; hit rate 0.51% among 310,000; AID 1511;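 active = activation above the mean of controls blocked by dofetilide plus 5 SD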;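 also: thallium influx through hERG after potassium depolarization seen as dye fluorescence rise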
KCNK3 block – human KCNK3 channel inhibition, primary screen | hit rate 0.84% among 340,000 | B-score at 10 µM | O14649 | CHO-KCNK3 thallium flux, FluxOR fluorescence; hits give low values;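 active = B-score under library mean minus 4 SD, starting fluorescence ratio at most library mean plus 5 SD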;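 also: more negative B-score means stronger inhibition of thallium flux through KCNK3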
KCNQ1 pot – human KCNQ1 channel potentiation or activation | CHO-K1 KCNQ1, thallium flux FluxOR fluorescence; hits give high values | hit rate 0.35% among 310,000 | AID 2648 | P51787 | B-score at 10 µM;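 active = fluorescence ratio B-score, a plate-corrected score, at least three library SD, with initial intensity B-score within 5 SD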
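System: Stable KCNQ1 CHO-K1 line | Incubation: 90 min dye loading and 20 min compound exposure, both at room temperature | Measure: Ratio B score | Medium: Assay buffer for compound exposure, DMSO matched across wells | Compound dosing: Single-concentration screen | Probe or stimulus: K+/Tl+ depolarizing stimulus | Measured by: Kinetic FluxOR fluorescence, 10 s baseline plus 110 s post-stimulus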
KCNQ1 block – blocks the human KCNQ1 potassium channel | B-score at 10 µM | AID 2642 | CHO-K1 KCNQ1, FluxOR thallium flux fluorescence; hits give high values | P51787 | hit rate 1.3% among 310,000;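 active = compounds whose thallium flux B-score, printed positive for inhibition, exceeds three library SD while starting fluorescence stays within three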;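 also: channel opened by potassium depolarization with thallium stimulus after 20 min compound exposure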
KCNK9 block – blocks the human KCNK9 two-pore domain potassium channel; Q9NPC2; HEK293 KCNK9, FluxOR thallium flux fluorescence; hits give low values; B-score at 10 µM; hit rate 1.2% among 310,000;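 active = ratio B-score over 3 SD below the library mean, with starting fluorescence within 5 SD of its mean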;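 also: negative B-score means less thallium flux so channel inhibition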
Kir21 inh – inhibitors of mouse Kir2.1 inward-rectifier potassium channel; B-score at 10 µM; hit rate 0.85% among 310,000; P35561; AID 1672; HEK293-Kir2.1, FluxOR thallium flux fluorescence; hits give low values;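 active = fluorescence ratio B-score at or below minus 3 SD of library scores, with starting-brightness B-score within 2 SD, cut at about -4.2 in these data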;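 also: channel flux triggered by added potassium and thallium sulfate stimulus; B-score of peak minus minimum fluorescence over baseline after thallium stimulus; more negative B-score means stronger Kir2.1 block with less thallium influx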
Target sequence (P35561 whole entry, looked up): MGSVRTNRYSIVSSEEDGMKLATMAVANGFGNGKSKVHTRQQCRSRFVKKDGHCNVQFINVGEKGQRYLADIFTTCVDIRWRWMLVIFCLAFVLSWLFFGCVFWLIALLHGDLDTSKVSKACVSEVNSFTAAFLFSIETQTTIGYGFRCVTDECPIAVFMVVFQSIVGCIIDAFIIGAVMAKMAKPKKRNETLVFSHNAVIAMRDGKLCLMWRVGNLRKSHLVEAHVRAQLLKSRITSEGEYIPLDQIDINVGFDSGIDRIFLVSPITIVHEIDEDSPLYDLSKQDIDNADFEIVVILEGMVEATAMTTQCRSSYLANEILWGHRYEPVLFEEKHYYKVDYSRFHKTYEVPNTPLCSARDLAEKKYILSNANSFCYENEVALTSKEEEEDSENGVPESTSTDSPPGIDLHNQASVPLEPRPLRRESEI
* hit, by the source's call; i = inactive; · = not tested or not shown.

SMILES	hERG rescue	KCNK3 block	KCNQ1 pot	KCNQ1 block	KCNK9 block	Kir21 inh
CCOC(=O)c1c(NC(=S)NC)sc2c1CC(C)(C)SC2	44*	i	71*	i	i	-0.59
O=C(N/N=C/c1cc(Cl)cc(Cl)c1O)c1ccncc1	-12	i	i	7*	i	-6
Cc1cc(C)n(-c2ccc(NC(=O)C3CCCCN3C(=O)c3cc(C)oc3C)cc2)n1 (configuration not stated)	-6	i	i	i	i	0
Cc1ccc(-c2nn(-c3ccccc3)cc2/C=N/n2c(-c3ccncc3)n[nH]c2=S)cc1	-3	i	i	i	i	-1.3
COc1ccc(NC(C)C(=O)N/N=C/c2ccccc2OCc2cccc(Br)c2)cc1 (configuration not stated)	-10	i	i	i	i	0.63
O=C(NC(=S)Nc1cc(C(F)(F)F)ccc1N1CCOCC1)c1ccco1	5.7*	i	i	i	i	-0.28
CCNC(=S)NNC(=O)c1ccccn1	-9	i	i	i	i	0.66
CCC1Nc2ncnc(N3CCN(c4ccccn4)CC3)c2N(Cc2ccc(Cl)cc2)C1=O (configuration not stated)	-16	i	i	i	i	1.4
O=C(c1cc(-c2ccccc2)nc2ccccc12)N1CCOCC1	-1	i	i	i	i	-1.2
Cn1cccc1/C=N/n1c(-c2ccc(C(C)(C)C)cc2)n[nH]c1=S	-4	i	i	i	-7.7*	-2
CCc1ccccc1NC(=S)NCCSc1ccc(Cl)cc1	-16	i	i	i	i	0.45
CNC(=O)c1sc(N2N=C3/C(=C/c4ccccc4)CCCC3C2c2ccccc2)nc1C (configuration not stated)	-9	i	i	i	-8.7*	-0.72
C=CC(C)(C)c1c(O)c(CC=C(C)C)c(O)c2c(=O)c3ccc(O)c(O)c3oc12	-9	i	i	6*	i	1.6
CCN(CC)CCNc1ncnc2c1sc1nc(N3CCCC3)c3c(c12)CC(C)(C)OC3	-14	i	8*	i	i	-0.7
CCCCn1nc(C(=O)N[C@@H](CCSC)c2nc3ccccc3[nH]2)c2ccccc2c1=O	-4	i	i	i	-7.5*	-0.74
O=S(=O)(Nc1ccc(S(=O)(=O)Nc2ncccn2)cc1)c1ccc(Cl)cc1	-11	i	i	i	i	0.81
O=C(O)c1ccccc1NS(=O)(=O)c1cccc(C(F)(F)F)c1	-8	i	i	i	i	0.15
CC(C)CCCC(C)NC(=O)c1cc(S(=O)(=O)N2CCCCC2)ccc1N1CCOCC1 (configuration not stated)	·	i	·	·	·	·
CCN(CC)S(=O)(=O)c1ccc(C(=O)/C=C/c2ccc(-c3ccc([N+](=O)[O-])cc3)o2)cc1	-14	-9.3*	i	i	i	-1.1
COCC(C)n1c(SCC(=O)Nc2c(C)n(C)n(-c3ccccc3)c2=O)nc2ccccc2c1=O (configuration not stated)	·	i	·	·	·	·
NS(=O)(=O)c1ccc(CCNC(=O)COC(=O)CC(c2ccccc2)c2ccccc2)cc1	-11	i	i	i	i	-5.1*
O=S(=O)(c1ccccc1)N(Cc1ccccc1)c1ccccn1	-2	i	i	i	i	-6.7*
CC1(N2CCCCC2)CC2(O)C(=[N+]1[O-])CCC/C2=N\O (configuration not stated)	-6	i	8*	i	i	-0.15
CCN(Cc1ccccc1)c1ccc(/C=C(\C#N)c2ccccn2)cc1	-9	i	i	i	i	-0.92
OC1(C#CCCN2CCCCC2)c2ccccc2-c2ccccc21	3	i	i	i	i	0.06
SMILES	hERG rescue	KCNK3 block	KCNQ1 pot	KCNQ1 block	KCNK9 block	Kir21 inh
CCCCNC(=S)N1CCn2cccc2C1c1ccccc1 (configuration not stated)	-12	i	i	i	i	1.2
Cc1ccc(NC(=O)NCc2ccccn2)cc1	9.3*	i	i	i	i	-2.9
O=C(COc1cccc2cccnc12)N/N=C/c1ccc(O)cc1	-8	i	i	i	i	1.9
Cc1ccccc1SCC(=O)Nc1cc(C(F)(F)F)ccc1N1CCOCC1	-12	i	i	14*	i	-1.4
CC(=O)Nc1ccc(NC(=O)CSc2nnc(NC(=O)c3ccc(Br)o3)s2)cc1	-11	i	i	i	i	-0.12
Cc1ccc(C2=NN(C(=O)c3ccccc3F)C(c3ccccc3F)C2)cc1 (configuration not stated)	-5	i	i	7*	i	0
COc1ccc(N=C2SC(CC(=O)Nc3ccccc3)C(=O)N2Cc2ccccn2)cc1 (configuration not stated)	-9	i	i	i	i	0.31
Cc1cc(C)cc(OC(C)C(=O)Nc2ccc(S(=O)(=O)Nc3cc(C)nc(C)n3)cc2)c1 (configuration not stated)	-15	i	i	i	i	-0.85
CC(C#N)Sc1ncnc2sc(-c3ccccc3)cc12 (configuration not stated)	-4	i	i	6*	i	-0.74
CN(C(=O)c1ccccc1C(=O)OCC(=O)c1ccc(F)c(F)c1)C1CCCCC1	·	i	·	·	·	·
Nc1ccc(C2(c3ccc(N)cc3)OC(=O)c3ccccc32)cc1	-4	i	i	i	i	0.24
NC(N)=N/N=C/c1ccc(OCc2ccccc2)c(OCc2ccccc2)c1	-18	i	i	6*	i	0
CCOC(=O)/C(=C\c1ccccc1)NC(=O)c1ccccc1	-9	i	i	i	i	-1.6
CC[C@H](C)/C=C/C1=CC2=C(Cl)C(=O)[C@@]3(C)OC(=O)C(C(=O)[C@H](C)[C@@H](C)O)=C3C2=CO1	-30	i	i	6*	i	-0.61
FC(F)Sc1nc(-c2ccccc2)c(-c2ccccc2)n1C(F)F	-8	i	i	9*	i	-1.2
O=C(Nc1nc(-c2ccccc2)cs1)NC1CCCCC1	-11	i	i	i	i	0.1
CCn1ccnc1CN1CCc2c([nH]c3ccccc23)C1C(C)(C)C (configuration not stated)	-15	i	i	i	i	-7.7*
Fc1ccc(COc2ccc(Br)cc2CNCc2ccncc2)cc1	-19	i	i	i	i	-4.4*
CC(=O)c1ccc(NC(=O)CCCN2C(=O)C(c3ccccc3)Oc3cccnc32)cc1 (configuration not stated)	-4	i	i	i	i	-4.2*
C/C(N)=C(/C#N)C(=O)COC(=O)c1cc(-c2cccc3ccccc23)nc2ccccc12	-9	i	i	6*	i	-0.46
CN1C(=O)C2(Nc3ccccc3-c3nc4ccccc4n32)c2ccccc21 (configuration not stated)	-5	i	i	i	i	-0.25
O=C(NCc1cccnc1)C(=O)Nc1nc(C23CC4CC(CC(C4)C2)C3)cs1	-15	i	i	i	i	-1.1
COc1ccc(OC(C)C(=O)N2CCCc3ccccc32)cc1 (configuration not stated)	-5	i	i	i	i	-4.8*
O=C(COC(=O)c1ccco1)Nc1nc2ccccc2s1	7.3*	i	i	i	i	0.03
COC(=O)c1ccccc1S(=O)(=O)N1CCn2cccc2C1C (configuration not stated)	35*	i	i	i	i	-0.78
COc1ccc([C@H]2CC(=O)C=C(c3ccnc4ccc(Cl)cc34)C2)cc1	·	i	·	·	·	·
COCCNCCCCOc1ccccc1-c1ccccc1	-2	i	i	i	i	-6.3*
